Bioassay records as filed in PubChem.
APJ antag = antagonists of human APJ apelin receptor; actives 0.32% (n = 330,000); CHO-K1 APJ beta-arrestin complementation, luminescence; AID 2521; inhibition, % at 20 µM; P35414;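 active = inhibition above about 40% at 20 µM, limit read from the data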;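 also: cells challenged with 10 nM apelin-13 agonist together with compound; plate controls were apelin-13 plus DMSO wells for no effect and DMSO wells lacking apelin-13 for full effect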
DAGLB inhibitor = diacylglycerol lipase beta (human) inhibition. HEK293T DAGLB membrane lysate, EnzChek fluorogenic substrate. inhibition, % at 5.17 µM. actives 0.059% (n = 340,000); in the data active = inhibition above about 34%;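 also: 0% = enzyme with vehicle and 100% = wells lacking enzyme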
Target sequence (Q8NCG7 whole entry, looked up): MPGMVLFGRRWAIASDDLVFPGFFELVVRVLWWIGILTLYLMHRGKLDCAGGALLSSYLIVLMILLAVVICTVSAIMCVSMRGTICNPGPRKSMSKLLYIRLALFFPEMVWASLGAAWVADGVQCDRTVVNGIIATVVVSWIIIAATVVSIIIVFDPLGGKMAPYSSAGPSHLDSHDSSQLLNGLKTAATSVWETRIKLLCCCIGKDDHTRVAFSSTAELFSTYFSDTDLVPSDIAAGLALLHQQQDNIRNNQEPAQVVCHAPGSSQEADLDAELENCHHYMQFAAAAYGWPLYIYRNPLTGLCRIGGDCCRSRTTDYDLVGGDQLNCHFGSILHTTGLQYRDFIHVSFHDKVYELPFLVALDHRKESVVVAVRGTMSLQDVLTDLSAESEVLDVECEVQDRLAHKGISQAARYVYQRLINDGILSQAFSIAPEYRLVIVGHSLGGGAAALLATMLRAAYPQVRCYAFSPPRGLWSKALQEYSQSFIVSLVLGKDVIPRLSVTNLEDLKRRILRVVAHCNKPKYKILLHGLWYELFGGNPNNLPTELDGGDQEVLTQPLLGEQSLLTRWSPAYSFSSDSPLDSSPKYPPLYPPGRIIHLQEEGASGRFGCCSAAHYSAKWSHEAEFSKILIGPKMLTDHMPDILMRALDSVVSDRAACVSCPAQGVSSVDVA
CXCR6 block = CXCR6 (human) receptor inhibition. O00574. CHO-K1 PathHunter CXCR6 beta-arrestin, luminescence. inhibition, % at 20 µM. actives 0.36% (n = 360,000). AID 602244; in the data active = inhibition above about 34%, passing the limit was not always enough;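 also: antagonist mode with CXCL16 agonist at 10 nM final; 0% = 10 nM CXCL16 with DMSO and 100% = unstimulated wells without agonist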
iPSC survival up = increases survival of single human iPS cells | hiPSC single-cell survival, ATPlite luminescence; 100% = ROCK inhibitor wells, 0% = DMSO | survival enhancement, % at 20 µM | actives 0.044% (n = 360,000); in the data active = survival enhancement above about 18%;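 also: cells exposed to compounds for 16 hours before the ATP read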
APJ ag = APJ receptor agonism; actives 0.11% (n = 330,000); P35414; CHO-K1 APJ PathHunter beta-arrestin, luminescence; 0% DMSO wells, 100% apelin; activation, % at 20 µM; AID 2520;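 active = activation more than six SD over the plate average, tested at 20 µM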;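 also: 0% = DMSO alone and 100% = apelin-13 at 10 nM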
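Incubation: overnight seeding, 90 min compound at 25 °C, 1 h detection; test system: PathHunter CHO-K1 APJ (AGTRL-1) beta-arrestin reporter cells; amount: 1000 cells/well; doses: one dose, 20 µM compound, 1% DMSO; measured by: beta-gal luminescence; measure: agonist-driven arrestin binding to APJ; benchmarks: negative DMSO alone, positive Apelin-13 at 10 nM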
CCR6 antagonist = CCR6 (human) receptor antagonism | CHO-K1 CCR6 PathHunter beta-arrestin, luminescence, CCL20-stimulated | P51684 | actives 0.49% (n = 340,000) | inhibition, % at 20 µM;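 active = compounds whose inhibition of the agonist-driven luminescence signal at 20 µM reaches about 50%, limit read from the data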;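 also: cells stimulated with CCL20 at 14 nM final; plate controls were DMSO with CCL20 for no effect and DMSO without agonist for full effect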
APJ antag confirm = confirmation of human APJ apelin receptor antagonists | inhibition, % at 20 µM | AID 2766 | APJ beta-arrestin recruitment, luminescence, antagonist mode | shares compounds with APJ antag | actives 66% (n = 950); in the data active = inhibition above about 50%
CXCR6 antag conf = CXCR6 antagonism confirmation, single concentration; shares compounds with CXCR6 block; AID 602409; actives 65% (n = 700); CHO-K1 CXCR6 PathHunter beta-arrestin, luminescence; inhibition, % at 20 µM;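 active = mean inhibition over four retests above 40%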;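 also: receptor stimulated with 10 nM CXCL16 agonist; beta-galactosidase fragment complementation upon beta-arrestin recruitment to receptor; plate controls were CXCL16 plus DMSO for no effect and DMSO without CXCL16 for full effect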
* hit, by the source's call; nt = no result shown. The list is not random: actives were taken first. Their share in the collection is about 0.86%.

SMILES	APJ antag	DAGLB inhibitor	CXCR6 block	iPSC survival up	APJ ag	CCR6 antagonist	APJ antag confirm	CXCR6 antag conf
Cc1cccc(N2CCN(C(=O)c3ccncc3)CC2)c1C	-10	2	1	0	-2	-9	nt	nt
Cc1ccc(N(C(=O)CNC(=O)c2ccco2)C(C(=O)NC2CCCC2)c2cccnc2)c(C)c1 (stereo not drawn)	-15	-1	-3	0	-2	9	nt	nt
O=C(COc1ccccc1)NNC(=O)c1cc2ccccc2o1	8	-2	2	1	3	-9	nt	nt
O=C(Nc1nc2c(F)cc(F)cc2s1)c1ccccn1	80*	2	49*	-1	-8	79*	84*	69*
COc1ccccc1Cc1c(-c2ccc(C#N)cc2)nc2ccc(C)cn12	nt	nt	12	-1	nt	nt	nt	nt
C/C(=N\NC(=O)Cn1c(-c2ccccn2)nc2ccccc21)c1ccccc1	47*	1	46*	3	-9	60*	72*	47*
O=C(O)C(Cc1ccc(Cl)cc1)NS(=O)(=O)c1ccc(Cl)cc1 (stereo not drawn)	17	4	4	0	-2	2	nt	nt
CC(=O)Nc1ccc(-c2ccnc3c2CC(C(=O)NCc2ccccc2)O3)cc1 (stereo not drawn)	nt	nt	-4	-1	nt	nt	nt	nt
CCOC(=O)C1=C(C)NC2=C(C(=O)CC(c3cccs3)C2)C1c1cccs1 (stereo not drawn)	41*	-7	42*	1	-11	54*	73*	45*
CS(=O)(=O)c1ccc(C(=O)OCC(=O)NC23CC4CC(CC(C4)C2)C3)cc1[N+](=O)[O-]	24	-14	10	-1	5	47	nt	nt
CNc1cncc(-c2cnn(CC(C)C)c2)n1	nt	nt	0	3	nt	nt	nt	nt
Cc1[nH]n(-c2ccccc2)c(=O)c1/C=N/NC(=O)c1ccc(O)cc1O	0	8	4	1	-4	13	nt	nt
Cc1c(Nc2cc(Cl)c3nonc3c2[N+](=O)[O-])c(=O)n(-c2ccccc2)n1C	83*	3	88*	33*	-7	91*	115*	105*
O=C1Nc2ccccc2N=C(c2ccc3c(c2)OCO3)C1N(C(=O)c1ccc2ccccc2c1)C1CC1 (stereo not drawn)	nt	nt	4	8	nt	nt	nt	nt
C/C(=N/NC(=O)c1ccc(C(C)(C)C)cc1)c1ccccn1	69*	-5	77*	0	-19	94*	88*	82*
N=C1S/C(=C\c2ccco2)C(=O)N1c1nccs1	44*	4	66*	-1	-8	83*	66*	77*
COc1ccc2oc(=N)c(C(=O)Nc3cccc(C)c3C)cc2c1	-8	-3	1	0	-2	8	nt	nt
C[C@H](CO)N1C[C@H](C)[C@@H](CN(C)Cc2ccc3c(c2)OCO3)Oc2ccc(NS(C)(=O)=O)cc2C1=O	6	2	-2	0	-1	-6	nt	nt
CCCNC(=O)N(C)C[C@H]1Oc2ncc(C#CCc3ccccc3)cc2C(=O)N([C@H](C)CO)C[C@H]1C	nt	0	-1	-3	nt	nt	nt	nt
O=C(NNC(=O)C12CC3CC(CC(C3)C1)C2)c1cnccn1	3	0	13	1	-1	10	nt	nt
CN(C)Cc1csc(NC(=O)Nc2ccccc2C(C)(C)C)n1	nt	nt	8	2	nt	nt	nt	nt
COc1cccc(Nc2ccc([N+](=O)[O-])c3nonc23)c1	41*	19	18	-1	-6	47	68*	nt
CS(=O)(=O)c1ncc(Cl)c(C(=O)Nc2ccc(OC(F)F)cc2)n1	44*	-6	47*	0	-4	57*	72*	60*
O=C1C(Cc2ccccc2)Nc2ncnc(N3CCN(c4ccccc4)CC3)c2N1Cc1ccc(Cl)cc1 (stereo not drawn)	65*	-11	68*	5	-17	78*	104*	70*
O=C(NNC(=O)C12CC3CC(CC(C3)C1)C2)c1ccccn1	49*	1	71*	0	-8	92*	69*	79*
SMILES	APJ antag	DAGLB inhibitor	CXCR6 block	iPSC survival up	APJ ag	CCR6 antagonist	APJ antag confirm	CXCR6 antag conf
O=C(Nc1ccc(F)cc1)c1nc(S(=O)(=O)Cc2ccccc2)ncc1Cl	40*	0	62*	3	-6	78*	84*	67*
CCS(=O)(=O)c1ncc(Cl)c(C(=O)Nc2ccc(S(=O)(=O)N(C)c3ccccc3)cc2)n1	67*	2	85*	21*	-5	94*	102*	92*
C(=N\Nc1nc(-c2ccccc2)cs1)/c1ccncc1	-29	0	-7	-1	6	-19	nt	nt
CCN(CC)c1ccc2nc3ccccc3[n+](CC)c2c1	29	4	21	-1	-6	40	nt	nt
COc1cc(/C=C(\C#N)c2nc(-c3cc4ccccc4oc3=O)cs2)ccc1O	53*	-5	49*	-1	-9	60*	76*	49*
COc1ccc(CN2C(=O)C(Cc3ccccc3)Nc3ncnc(N4CCN(c5ccccc5)CC4)c32)cc1 (stereo not drawn)	53*	0	70*	-1	-21	80*	110*	68*
CCOC(=O)[C@H]1[C@H]2COc3ccc(Br)cc3[C@@H]2N2C(=O)c3ccc(Cl)cc3NC(=O)[C@@]12C	-7	-8	5	6	5	9	nt	nt
CC1Cc2c([nH]c3ccccc23)C(=O)N1 (stereo not drawn)	-23	1	-14	1	-3	-4	nt	nt
Cc1cccnc1Nc1nc(-c2ccccn2)cs1	80*	-2	72*	0	-11	72*	103*	89*
c1cncc(-c2nc(-c3ccco3)cs2)c1	47*	2	19	-2	-6	28	18	nt
CC1CCN(Cc2c(C(=O)N/N=C/c3cc(Br)ccc3O)nnn2-c2nonc2N)CC1	4	30	5	0	-1	41	nt	nt
COC(=O)CSc1[nH]c2ccc(Br)cc2c1[N+](=O)[O-]	41*	-1	41*	-1	-7	61*	55*	46*
CCC(C)NS(=O)(=O)c1ccc(NC(=O)C2CCN(C(=O)c3ccco3)CC2)cc1 (stereo not drawn)	4	-1	-5	0	-2	-1	nt	nt
COc1ccc(OCC(=O)Nc2ccc(S(=O)(=O)N3CCOCC3)cc2)cc1	-4	-2	4	-1	-1	2	nt	nt
Cc1ccc([C@H]2C[C@H](O)[C@@H](n3cc(-c4ccc(F)cc4)nn3)CN2C(=O)C2CCCCC2)cc1	nt	-6	-5	-4	nt	nt	nt	nt
Oc1[nH]c2ccccc2c1N=Nc1ccccc1	18	-1	12	2	-5	18	nt	nt
